Assay [1] deals with HDAC1 (Homo sapiens, UniProt Q13547). Kind of assay: HDAC biochemical assay.
Assay [2] deals with HDAC2 (Homo sapiens, UniProt Q92769). The experiment in a line: HDAC biochemical assay.
The target in assay [3] is HDAC3 (Homo sapiens, UniProt O15379). The experiment in a line: HDAC biochemical assay.
For assay [4], the target named is HDAC4 (Homo sapiens, UniProt P56524). The experiment in a line: HDAC biochemical assay.
Assay [5] addresses HDAC5 (Homo sapiens, UniProt Q9UQL6). The experiment in a line: HDAC biochemical assay.
The target in assay [6] is T1, HDAC6 (Homo sapiens, UniProt Q9UBN7).
T1 sequence (Q9UBN7 1-1215): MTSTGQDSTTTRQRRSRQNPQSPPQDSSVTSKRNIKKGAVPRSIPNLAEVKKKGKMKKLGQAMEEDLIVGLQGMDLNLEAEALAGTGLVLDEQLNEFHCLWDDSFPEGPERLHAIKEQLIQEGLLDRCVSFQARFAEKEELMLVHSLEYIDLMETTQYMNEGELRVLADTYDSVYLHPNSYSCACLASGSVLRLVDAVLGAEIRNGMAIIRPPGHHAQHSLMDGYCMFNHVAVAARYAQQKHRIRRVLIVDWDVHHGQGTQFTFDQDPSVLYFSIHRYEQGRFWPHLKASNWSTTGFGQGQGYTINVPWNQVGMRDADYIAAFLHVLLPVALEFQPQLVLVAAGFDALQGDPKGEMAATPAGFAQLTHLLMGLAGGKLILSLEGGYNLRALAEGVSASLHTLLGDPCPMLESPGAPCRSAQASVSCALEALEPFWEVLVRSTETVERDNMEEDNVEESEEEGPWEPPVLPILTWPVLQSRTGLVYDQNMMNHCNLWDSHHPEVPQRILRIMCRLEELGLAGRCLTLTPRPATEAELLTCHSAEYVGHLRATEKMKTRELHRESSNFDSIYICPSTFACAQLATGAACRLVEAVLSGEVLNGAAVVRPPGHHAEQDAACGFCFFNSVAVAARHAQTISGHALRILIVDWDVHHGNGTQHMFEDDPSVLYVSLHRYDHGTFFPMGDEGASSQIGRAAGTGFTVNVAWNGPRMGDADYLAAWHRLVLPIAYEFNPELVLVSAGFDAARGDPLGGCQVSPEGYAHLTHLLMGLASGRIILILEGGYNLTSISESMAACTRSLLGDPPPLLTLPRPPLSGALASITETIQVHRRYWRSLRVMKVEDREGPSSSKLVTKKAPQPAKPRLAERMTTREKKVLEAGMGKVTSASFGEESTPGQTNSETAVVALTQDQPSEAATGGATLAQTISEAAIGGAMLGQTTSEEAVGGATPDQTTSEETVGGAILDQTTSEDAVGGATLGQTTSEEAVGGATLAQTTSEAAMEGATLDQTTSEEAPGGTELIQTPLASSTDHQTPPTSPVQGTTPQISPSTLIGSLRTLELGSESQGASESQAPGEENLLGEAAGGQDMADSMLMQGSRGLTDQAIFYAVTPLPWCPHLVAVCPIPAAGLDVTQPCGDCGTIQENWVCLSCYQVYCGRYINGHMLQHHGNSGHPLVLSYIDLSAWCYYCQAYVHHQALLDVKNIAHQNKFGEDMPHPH
The experiment in a line: HDAC biochemical assay. To be noted: AMC-labeled peptide substrate.

The target in assay [7] is T2, HDAC7 (Homo sapiens, UniProt Q8WUI4).
T2 sequence (Q8WUI4 1-952): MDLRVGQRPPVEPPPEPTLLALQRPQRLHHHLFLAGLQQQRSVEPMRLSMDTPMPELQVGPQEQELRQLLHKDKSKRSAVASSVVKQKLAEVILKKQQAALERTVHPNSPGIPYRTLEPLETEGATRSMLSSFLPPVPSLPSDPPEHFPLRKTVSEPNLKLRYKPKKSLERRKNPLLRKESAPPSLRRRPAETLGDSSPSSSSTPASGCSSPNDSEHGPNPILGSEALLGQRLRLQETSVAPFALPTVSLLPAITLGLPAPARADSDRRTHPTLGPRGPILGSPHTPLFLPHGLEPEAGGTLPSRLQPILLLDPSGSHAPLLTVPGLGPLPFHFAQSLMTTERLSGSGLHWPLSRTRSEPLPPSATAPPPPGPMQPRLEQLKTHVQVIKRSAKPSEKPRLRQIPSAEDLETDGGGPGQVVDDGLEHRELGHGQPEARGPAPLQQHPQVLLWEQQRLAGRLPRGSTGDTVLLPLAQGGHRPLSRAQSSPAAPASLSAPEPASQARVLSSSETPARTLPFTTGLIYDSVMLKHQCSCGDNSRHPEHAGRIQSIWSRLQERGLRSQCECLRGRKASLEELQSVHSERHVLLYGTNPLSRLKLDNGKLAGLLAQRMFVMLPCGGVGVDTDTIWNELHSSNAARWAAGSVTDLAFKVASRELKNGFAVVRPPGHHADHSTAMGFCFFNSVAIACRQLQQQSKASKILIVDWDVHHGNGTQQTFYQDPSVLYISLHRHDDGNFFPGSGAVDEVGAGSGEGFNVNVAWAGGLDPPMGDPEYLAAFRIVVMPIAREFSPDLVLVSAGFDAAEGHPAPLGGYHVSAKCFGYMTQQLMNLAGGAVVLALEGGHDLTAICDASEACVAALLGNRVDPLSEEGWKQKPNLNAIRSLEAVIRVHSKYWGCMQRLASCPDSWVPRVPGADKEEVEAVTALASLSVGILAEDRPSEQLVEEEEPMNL
The experiment in a line: HDAC biochemical assay.

In assay [8] the target is HDAC9 (Homo sapiens, UniProt Q9UKV0). The experiment in a line: HDAC biochemical assay.
HDAC9, sequence (Q9UKV0 whole entry): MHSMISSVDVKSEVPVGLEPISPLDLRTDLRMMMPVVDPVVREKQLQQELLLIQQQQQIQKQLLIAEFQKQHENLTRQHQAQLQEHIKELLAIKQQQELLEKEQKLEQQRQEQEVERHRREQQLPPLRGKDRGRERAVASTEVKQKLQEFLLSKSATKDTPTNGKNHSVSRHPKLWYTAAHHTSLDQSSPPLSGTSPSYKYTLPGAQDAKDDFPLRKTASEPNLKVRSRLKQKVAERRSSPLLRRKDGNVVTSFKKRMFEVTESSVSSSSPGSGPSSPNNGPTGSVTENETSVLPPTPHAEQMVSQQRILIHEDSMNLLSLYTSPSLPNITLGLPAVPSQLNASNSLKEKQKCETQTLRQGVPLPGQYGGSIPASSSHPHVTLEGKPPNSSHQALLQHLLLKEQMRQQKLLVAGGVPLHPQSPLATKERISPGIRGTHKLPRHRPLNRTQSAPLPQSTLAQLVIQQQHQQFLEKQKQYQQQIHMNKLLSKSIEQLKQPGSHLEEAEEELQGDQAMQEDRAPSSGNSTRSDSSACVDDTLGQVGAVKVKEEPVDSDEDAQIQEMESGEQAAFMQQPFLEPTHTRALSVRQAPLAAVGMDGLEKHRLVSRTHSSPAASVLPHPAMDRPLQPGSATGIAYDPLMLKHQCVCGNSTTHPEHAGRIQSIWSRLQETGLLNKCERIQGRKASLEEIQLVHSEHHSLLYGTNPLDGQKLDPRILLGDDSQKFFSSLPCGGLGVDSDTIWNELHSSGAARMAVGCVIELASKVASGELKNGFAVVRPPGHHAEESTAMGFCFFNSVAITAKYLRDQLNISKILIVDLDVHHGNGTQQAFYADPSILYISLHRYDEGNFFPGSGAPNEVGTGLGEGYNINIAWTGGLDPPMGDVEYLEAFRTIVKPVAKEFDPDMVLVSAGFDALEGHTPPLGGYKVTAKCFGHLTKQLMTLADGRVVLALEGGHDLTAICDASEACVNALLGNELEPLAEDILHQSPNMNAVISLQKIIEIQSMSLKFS
Assay [9] deals with T3, HDAC10 (Homo sapiens, UniProt Q969S8).
T3 sequence (Q969S8 1-669): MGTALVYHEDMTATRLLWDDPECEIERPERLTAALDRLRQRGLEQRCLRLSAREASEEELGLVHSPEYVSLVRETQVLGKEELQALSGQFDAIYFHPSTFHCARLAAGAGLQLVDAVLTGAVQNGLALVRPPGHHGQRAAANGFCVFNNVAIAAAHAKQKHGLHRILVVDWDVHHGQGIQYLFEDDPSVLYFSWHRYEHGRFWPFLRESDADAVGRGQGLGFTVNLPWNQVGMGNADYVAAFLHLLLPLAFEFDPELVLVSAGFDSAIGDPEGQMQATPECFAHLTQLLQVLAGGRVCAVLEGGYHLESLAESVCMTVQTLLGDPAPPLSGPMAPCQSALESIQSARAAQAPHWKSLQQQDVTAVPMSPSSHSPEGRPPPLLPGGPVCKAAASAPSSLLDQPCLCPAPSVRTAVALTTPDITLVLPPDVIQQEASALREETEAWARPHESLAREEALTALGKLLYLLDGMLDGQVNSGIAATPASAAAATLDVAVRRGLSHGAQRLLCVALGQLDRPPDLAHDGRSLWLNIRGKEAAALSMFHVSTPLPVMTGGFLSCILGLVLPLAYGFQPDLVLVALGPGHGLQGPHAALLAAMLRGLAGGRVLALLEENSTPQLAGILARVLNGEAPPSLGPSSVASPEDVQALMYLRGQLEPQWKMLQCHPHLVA
Kind of assay: HDAC biochemical assay.

Assay [10] has as its target T4, HDAC11 (Homo sapiens, UniProt Q96DB2).
T4 sequence (Q96DB2 1-347): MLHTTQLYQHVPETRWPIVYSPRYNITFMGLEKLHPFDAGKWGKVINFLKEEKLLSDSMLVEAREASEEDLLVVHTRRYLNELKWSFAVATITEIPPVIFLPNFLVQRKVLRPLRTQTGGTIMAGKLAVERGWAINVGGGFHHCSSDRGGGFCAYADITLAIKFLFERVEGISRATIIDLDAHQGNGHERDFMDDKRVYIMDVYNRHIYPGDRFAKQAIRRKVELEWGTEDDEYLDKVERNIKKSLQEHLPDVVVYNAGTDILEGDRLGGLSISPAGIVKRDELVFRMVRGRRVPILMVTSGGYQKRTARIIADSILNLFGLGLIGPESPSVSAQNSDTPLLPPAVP
Kind of assay: HDAC biochemical assay.

For assay [11], the target named is T5, HDAC8 (Homo sapiens, UniProt Q9BY41).
T5 sequence (Q9BY41 1-377): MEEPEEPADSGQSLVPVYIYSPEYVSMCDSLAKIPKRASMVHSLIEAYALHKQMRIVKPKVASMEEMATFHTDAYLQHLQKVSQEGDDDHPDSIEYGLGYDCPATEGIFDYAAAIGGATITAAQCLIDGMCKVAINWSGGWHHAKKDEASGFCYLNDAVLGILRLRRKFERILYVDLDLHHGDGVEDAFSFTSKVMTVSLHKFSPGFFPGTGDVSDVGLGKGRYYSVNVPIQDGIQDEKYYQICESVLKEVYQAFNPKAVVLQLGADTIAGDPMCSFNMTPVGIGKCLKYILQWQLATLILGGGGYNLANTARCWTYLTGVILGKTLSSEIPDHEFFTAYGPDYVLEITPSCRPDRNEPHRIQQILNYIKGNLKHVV
The experiment in a line: HDAC biochemical assay. To be noted: RHKAcKAc-AMC substrate.

In assay [12] the test system is α-tubulin acetylation in PC-3 cells. Kind of assay: Western blot of acetylated α-tubulin in PC-3 cells. It is filed as cell-based, human. The note with it: 18 h. The method in brief:
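PC-3 cells seeded overnight in complete medium, then treated 18 h with test compound (10 doses, threefold dilution). Washed with PBS and lysed in 1× SDS sample buffer. Lysates resolved on 12% Bis-Tris SDS-PAGE and transferred to nitrocellulose. Blocked 1 h in 3% nonfat milk, probed overnight with anti-acetyl-tubulin and a fluorescent secondary, scanned, then reprobed for total α-tubulin. One of three experiments shown.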

Assay [13] concerns histone H3 acetylation in PC-3 cells. The experiment in a line: Western blot of histone H3 acetylation in PC-3 cells. The format is cell-based, human. The note with it: data not shown. For orientation: A western blot detects proteins with antibodies after separation by electrophoresis.
Assay [14] deals with several HDAC subtypes. Kind of assay: Primary screening at 10 µM in HDAC enzymatic assay. The format is biochemical. The note with it: 10 µM of compound. In short, it runs like this:
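Recombinant HDACs run with fluorogenic AMC peptides: RHKKAc-AMC for HDAC1, 2, 3, 6, 10 and 11; RHKAcKAc-AMC for HDAC8; acetyl-Lys(trifluoroacetyl)-AMC for HDAC4, 5, 7 and 9. Substrate then added; developer digests deacetylated product; AMC fluorescence read.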

For assay [15], the system named is 11 HDACs. The experiment in a line: HDAC biochemical assay, panel statements. To be noted: up to 10 µM dose.

Several values for one entry are separate records, joined by “and”; a condition that tells them apart may be missing. Equal values may be shown once. Read-outs that look alike come from different tables or passages of the source. A value given as a limit tells only on which side of the number the result lay.

For orientation: IC50 means the concentration at which inhibition is half-maximal. The low end stands for higher potency, the high end for lower potency.

HDAC1, sequence (Q13547 whole entry): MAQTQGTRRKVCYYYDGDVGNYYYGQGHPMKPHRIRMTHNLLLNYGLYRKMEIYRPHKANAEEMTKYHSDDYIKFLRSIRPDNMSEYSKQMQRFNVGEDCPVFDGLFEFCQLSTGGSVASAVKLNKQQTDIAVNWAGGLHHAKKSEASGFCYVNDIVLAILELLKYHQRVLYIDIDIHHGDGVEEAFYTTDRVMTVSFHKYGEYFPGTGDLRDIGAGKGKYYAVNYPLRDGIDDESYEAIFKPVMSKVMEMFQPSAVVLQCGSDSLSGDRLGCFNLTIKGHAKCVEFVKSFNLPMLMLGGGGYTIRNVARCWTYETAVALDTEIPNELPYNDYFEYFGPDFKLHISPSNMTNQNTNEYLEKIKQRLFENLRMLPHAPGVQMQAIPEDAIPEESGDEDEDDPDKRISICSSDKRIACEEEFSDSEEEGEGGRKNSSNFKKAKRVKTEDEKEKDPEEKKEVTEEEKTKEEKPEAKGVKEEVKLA
HDAC5, sequence (Q9UQL6 whole entry): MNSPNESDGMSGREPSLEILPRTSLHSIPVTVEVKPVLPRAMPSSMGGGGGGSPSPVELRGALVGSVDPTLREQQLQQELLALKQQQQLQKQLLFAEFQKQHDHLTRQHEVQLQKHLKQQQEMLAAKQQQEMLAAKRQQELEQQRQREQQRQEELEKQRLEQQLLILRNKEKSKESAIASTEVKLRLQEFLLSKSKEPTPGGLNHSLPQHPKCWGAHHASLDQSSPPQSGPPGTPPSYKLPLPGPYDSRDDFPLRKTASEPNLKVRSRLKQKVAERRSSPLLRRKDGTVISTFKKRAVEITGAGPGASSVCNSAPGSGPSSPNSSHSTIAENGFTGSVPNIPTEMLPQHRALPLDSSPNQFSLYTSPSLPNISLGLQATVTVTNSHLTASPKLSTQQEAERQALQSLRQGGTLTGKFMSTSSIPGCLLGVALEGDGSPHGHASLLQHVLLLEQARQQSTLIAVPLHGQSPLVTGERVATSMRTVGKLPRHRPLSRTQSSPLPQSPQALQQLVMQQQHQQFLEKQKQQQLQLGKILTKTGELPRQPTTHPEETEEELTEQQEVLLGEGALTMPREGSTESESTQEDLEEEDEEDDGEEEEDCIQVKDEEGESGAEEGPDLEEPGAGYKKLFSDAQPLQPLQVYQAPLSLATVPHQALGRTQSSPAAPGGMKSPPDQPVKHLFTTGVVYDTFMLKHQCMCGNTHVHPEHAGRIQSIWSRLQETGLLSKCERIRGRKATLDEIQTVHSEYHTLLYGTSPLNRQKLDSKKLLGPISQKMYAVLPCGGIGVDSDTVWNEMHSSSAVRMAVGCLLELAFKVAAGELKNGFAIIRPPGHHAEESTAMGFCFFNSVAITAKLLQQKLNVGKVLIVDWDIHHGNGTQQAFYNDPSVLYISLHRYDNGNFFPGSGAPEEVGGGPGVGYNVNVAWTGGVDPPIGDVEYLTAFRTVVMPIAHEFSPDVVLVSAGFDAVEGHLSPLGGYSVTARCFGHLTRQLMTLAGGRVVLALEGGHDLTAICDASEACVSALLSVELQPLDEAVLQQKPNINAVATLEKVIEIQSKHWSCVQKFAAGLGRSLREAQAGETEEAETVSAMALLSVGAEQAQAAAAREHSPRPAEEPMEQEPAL
HDAC4, sequence (P56524 whole entry): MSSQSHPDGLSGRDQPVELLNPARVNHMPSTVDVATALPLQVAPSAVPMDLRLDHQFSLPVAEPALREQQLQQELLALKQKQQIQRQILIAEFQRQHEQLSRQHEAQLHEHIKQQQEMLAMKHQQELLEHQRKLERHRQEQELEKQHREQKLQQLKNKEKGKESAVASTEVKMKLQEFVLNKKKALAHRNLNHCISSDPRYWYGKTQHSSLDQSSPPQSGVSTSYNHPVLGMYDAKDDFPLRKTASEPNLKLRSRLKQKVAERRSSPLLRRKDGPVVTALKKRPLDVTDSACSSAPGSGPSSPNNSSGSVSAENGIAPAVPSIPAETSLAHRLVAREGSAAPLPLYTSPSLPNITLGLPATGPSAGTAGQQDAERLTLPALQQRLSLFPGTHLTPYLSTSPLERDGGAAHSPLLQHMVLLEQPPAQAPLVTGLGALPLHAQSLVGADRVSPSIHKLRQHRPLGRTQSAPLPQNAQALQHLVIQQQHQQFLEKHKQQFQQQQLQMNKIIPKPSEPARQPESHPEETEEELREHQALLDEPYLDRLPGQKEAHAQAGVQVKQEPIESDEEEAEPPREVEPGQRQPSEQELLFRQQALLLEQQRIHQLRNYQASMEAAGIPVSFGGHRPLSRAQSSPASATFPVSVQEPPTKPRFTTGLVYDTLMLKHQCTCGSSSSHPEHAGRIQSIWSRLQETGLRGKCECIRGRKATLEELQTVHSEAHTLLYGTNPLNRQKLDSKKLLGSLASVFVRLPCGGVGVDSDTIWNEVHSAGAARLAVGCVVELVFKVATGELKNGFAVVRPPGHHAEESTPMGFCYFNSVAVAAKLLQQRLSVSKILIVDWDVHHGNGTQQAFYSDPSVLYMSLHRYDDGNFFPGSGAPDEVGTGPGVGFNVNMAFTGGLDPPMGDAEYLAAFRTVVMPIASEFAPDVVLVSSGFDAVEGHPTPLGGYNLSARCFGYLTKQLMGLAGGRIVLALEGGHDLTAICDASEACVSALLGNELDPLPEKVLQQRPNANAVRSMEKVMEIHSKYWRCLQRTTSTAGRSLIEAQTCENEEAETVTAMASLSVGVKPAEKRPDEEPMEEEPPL
HDAC3, sequence (O15379 whole entry): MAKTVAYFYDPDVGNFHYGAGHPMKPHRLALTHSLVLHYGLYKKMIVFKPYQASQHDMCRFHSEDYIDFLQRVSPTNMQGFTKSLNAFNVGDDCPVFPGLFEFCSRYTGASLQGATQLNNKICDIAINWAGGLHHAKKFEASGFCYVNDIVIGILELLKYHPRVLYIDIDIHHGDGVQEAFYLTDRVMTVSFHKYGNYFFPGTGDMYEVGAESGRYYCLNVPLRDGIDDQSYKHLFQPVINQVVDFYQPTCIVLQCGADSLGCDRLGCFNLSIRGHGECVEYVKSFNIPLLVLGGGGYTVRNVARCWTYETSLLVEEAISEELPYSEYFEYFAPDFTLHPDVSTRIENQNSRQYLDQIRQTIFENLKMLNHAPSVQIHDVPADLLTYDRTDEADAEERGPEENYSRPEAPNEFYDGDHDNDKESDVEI
HDAC3, sequence (Q9Y618 395-489 partner limits assumed): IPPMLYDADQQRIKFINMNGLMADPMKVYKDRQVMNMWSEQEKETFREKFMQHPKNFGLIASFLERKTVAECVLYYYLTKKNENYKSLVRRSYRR
HDAC2, sequence (Q92769 whole entry): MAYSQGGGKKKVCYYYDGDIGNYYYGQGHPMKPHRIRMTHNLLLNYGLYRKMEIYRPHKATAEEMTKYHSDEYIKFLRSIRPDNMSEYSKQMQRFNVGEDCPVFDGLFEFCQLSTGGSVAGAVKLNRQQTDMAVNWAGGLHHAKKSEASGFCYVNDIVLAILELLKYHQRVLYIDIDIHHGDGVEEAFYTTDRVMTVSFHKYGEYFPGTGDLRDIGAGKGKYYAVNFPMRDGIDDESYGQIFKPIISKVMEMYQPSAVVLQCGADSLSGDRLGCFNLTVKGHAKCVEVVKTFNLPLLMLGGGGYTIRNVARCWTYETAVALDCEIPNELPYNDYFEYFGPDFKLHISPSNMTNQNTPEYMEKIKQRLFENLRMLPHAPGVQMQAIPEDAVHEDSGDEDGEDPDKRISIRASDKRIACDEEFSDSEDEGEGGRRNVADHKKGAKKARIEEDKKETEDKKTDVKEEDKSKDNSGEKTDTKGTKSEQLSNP

As to `Cc1ccccc1-n1sc2cc(F)ccc2c1=O` [Thr101, 6-Fluoro-2-o-tolylbenzo[d] isothiazol-3(2H)-one], the IC50 in assay [1] (HDAC1 IC50, biochemical HDAC assay, AMC-labeled peptide substrate) is 3.62 µM; in assay [2] it was over 10 µM; in [3] it was 4.24 µM; in [4] it was 6.07 µM; in assay [5], 1.57 µM; in [6], 4.14 µM. Also, the IC50 in assay [7] was 3.43 µM; in [8] it was 3.77 µM; in [9], over 10 µM; in [10], over 10 µM.

For the compound `O=c1c2ccccc2[se]n1-c1ccccc1` [Ebselen, 2-phenyl-1,2-benzisoselenazol-3(2H)-one], the IC50 in assay [1] is over 10 µM; in assay [2], over 10 µM; in [3] it was over 10 µM; in assay [4], over 10 µM; in assay [5] (HDAC5 IC50, biochemical HDAC assay, acetyl-Lys(trifluoroacetyl)-AMC substrate) it was 3.49 µM; in [6], 6.99 µM. Further, the IC50 in assay [7] was over 10 µM; in assay [11], 1.2 µM and 1.21 µM; in [8] (HDAC9 IC50, biochemical HDAC assay, acetyl-Lys(trifluoroacetyl)-AMC substrate), 3.75 µM; in assay [9] it was over 10 µM; in [10], over 10 µM. In addition, in assay [12], the “acetylated α-tubulin level” value is recorded as “not observed”. For the same compound, in [13], the “effect on acetylation/deacetylation of histone H3” value is reported as “not observed”. The “inhibition in primary screening” value in [14] was over 50%. Further, the “inhibition of the other HDAC subtypes (other than HDAC5, HDAC6, HDAC8, HDAC9)” value in assay [15] is given as “no significant inhibition”.

`O=C(CCCCCCNC(=O)c1cnc(N(c2ccccc2)c2ccccc2)nc1)NO` [ACY-1215]: the “acetylated α-tubulin level” value in assay [12] is on record as “significantly increased”.
